Measurements from ChEMBL document CHEMBL4406821, “Novel dual inhibitors targeting CDK4 and VEGFR2 synergistically suppressed cancer progression and angiogenesis” (Eur J Med Chem, 2019).
The source made the active and inactive calls. The rule behind the calls is not given here.

Columns and labels:
HeLa = test: Inhibition of colony formation in human HeLa cells at 40 to 80 nM incubated for 5 days by crystal violet staining based light microscopy; format: functional, cell-based
Procedure, shortened: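 4 × 10^3 cells per well were cultured with graded concentrations for 5 days. Cells were then fixed with 20% methanol, stained with 0.5% crystal violet and photographed by light microscopy.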

MDA-MB-231 = test: Induction of apoptosis in human MDA-MB-231 cells assessed as increase in early apoptotic cells at 20 to 40 nM incubated for 48 hrs by annexin V FITC and propidium iodide staining based flow cytometry; format: functional, cell-based
Procedure, shortened: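 Cells were treated for 48 h, stained with FITC Annexin V and PI, and analyzed by flow cytometry to count early and late apoptotic cells.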

[1] = Clearance in Sprague-Dawley rat at 10 mg/kg, iv by HPLC-MS analysis; format: ADME, organism-based; conditions: in vivo
Procedure, shortened: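 Rats fitted with jugular vein catheters for serial blood sampling. Compound dissolved in saline with 5% (v/v) DMSO and given as a single 10 mg/kg dose iv or po after an overnight fast, n = 5 per group. Plasma isolated at once and measured by HPLC with tandem MS detection. Parameters derived by noncompartmental fitting.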

[2] = target: NUAK family SNF1-like kinase 1 (Homo sapiens) (UniProt O60285); test: Inhibition of recombinant human ARK5 (2 to end residues) at 1 uM using KKKVSRSGLYRSP as substrate incubated for 40 mins in presence of [gamma-33P]-ATP by scintillation counting method relative to control
Chain of NUAK family SNF1-like kinase 1 (Homo sapiens) (O60285 whole entry): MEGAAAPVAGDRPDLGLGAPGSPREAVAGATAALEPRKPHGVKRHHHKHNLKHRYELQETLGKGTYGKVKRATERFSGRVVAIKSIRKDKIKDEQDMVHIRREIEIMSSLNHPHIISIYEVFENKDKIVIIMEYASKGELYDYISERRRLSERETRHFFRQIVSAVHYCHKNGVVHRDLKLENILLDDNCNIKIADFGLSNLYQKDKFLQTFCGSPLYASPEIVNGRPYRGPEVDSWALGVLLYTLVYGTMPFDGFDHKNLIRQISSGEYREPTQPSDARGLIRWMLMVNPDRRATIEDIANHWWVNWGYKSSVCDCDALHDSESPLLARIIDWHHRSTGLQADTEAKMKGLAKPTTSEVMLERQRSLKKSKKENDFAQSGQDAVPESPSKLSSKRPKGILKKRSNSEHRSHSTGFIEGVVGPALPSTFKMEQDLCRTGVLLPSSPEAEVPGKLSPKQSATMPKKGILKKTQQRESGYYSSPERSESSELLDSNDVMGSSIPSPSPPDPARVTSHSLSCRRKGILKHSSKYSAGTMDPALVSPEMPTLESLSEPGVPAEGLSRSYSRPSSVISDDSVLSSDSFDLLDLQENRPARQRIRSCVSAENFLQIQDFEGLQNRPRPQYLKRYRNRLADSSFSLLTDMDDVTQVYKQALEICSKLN
Procedure, shortened: (§1)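 Kinase panel profiling at 1 μM performed by Eurofins KinaseProfiler; percent inhibition reported as mean of two independent experiments.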

[3] = target: Aurora kinase A (Homo sapiens) (UniProt O14965); test: Inhibition of recombinant full length human Aurora A at 1 uM using LRRASLG as substrate incubated for 40 mins in presence of [gamma-33P]-ATP by scintillation counting method relative to control; procedure, shortened: as §1
[4] = target: Tyrosine-protein kinase Fes/Fps (Homo sapiens) (UniProt P07332); test: Inhibition of recombinant human FES (2 to end residues) at 1 uM using poly(Glu, Tyr) 4:1 as substrate incubated for 40 mins in presence of [gamma-33P]-ATP by scintillation counting method relative to control
[5] = tested on: Mast/stem cell growth factor receptor Kit (Homo sapiens), P10721 [D816H]; test: Inhibition of recombinant human cKIT D816H mutant (544 to end residues) at 1 uM using GGMEDIYFEFMGG as substrate incubated for 40 mins in presence of [gamma-33P]-ATP by scintillation counting method relative to control
Procedure, shortened: (§2)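 Tested at a single 1 uM in an outsourced commercial kinase-profiling panel, read as percent inhibition. Each value is the mean of two independent experiments.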

[6] = tested on: Mast/stem cell growth factor receptor Kit (Homo sapiens), P10721 [V654A]; test: Inhibition of recombinant human c-KIT V654A mutant (544 to end residues) at 1 uM using GGMEDIYFEFMGG as substrate incubated for 40 mins in presence of [gamma-33P]-ATP by scintillation counting method relative to control; procedure, shortened: as §2
[7] = target: Receptor tyrosine-protein kinase erbB-2 (Homo sapiens) (UniProt P04626); test: Inhibition of recombinant human ERBB2 (676 to end residues) at 1 uM using poly (Glu, Tyr) 4:1 as substrate incubated for 40 mins in presence of [gamma-33P]-ATP by scintillation counting method relative to control
Chain of Receptor tyrosine-protein kinase erbB-2 (Homo sapiens) (P04626 whole entry): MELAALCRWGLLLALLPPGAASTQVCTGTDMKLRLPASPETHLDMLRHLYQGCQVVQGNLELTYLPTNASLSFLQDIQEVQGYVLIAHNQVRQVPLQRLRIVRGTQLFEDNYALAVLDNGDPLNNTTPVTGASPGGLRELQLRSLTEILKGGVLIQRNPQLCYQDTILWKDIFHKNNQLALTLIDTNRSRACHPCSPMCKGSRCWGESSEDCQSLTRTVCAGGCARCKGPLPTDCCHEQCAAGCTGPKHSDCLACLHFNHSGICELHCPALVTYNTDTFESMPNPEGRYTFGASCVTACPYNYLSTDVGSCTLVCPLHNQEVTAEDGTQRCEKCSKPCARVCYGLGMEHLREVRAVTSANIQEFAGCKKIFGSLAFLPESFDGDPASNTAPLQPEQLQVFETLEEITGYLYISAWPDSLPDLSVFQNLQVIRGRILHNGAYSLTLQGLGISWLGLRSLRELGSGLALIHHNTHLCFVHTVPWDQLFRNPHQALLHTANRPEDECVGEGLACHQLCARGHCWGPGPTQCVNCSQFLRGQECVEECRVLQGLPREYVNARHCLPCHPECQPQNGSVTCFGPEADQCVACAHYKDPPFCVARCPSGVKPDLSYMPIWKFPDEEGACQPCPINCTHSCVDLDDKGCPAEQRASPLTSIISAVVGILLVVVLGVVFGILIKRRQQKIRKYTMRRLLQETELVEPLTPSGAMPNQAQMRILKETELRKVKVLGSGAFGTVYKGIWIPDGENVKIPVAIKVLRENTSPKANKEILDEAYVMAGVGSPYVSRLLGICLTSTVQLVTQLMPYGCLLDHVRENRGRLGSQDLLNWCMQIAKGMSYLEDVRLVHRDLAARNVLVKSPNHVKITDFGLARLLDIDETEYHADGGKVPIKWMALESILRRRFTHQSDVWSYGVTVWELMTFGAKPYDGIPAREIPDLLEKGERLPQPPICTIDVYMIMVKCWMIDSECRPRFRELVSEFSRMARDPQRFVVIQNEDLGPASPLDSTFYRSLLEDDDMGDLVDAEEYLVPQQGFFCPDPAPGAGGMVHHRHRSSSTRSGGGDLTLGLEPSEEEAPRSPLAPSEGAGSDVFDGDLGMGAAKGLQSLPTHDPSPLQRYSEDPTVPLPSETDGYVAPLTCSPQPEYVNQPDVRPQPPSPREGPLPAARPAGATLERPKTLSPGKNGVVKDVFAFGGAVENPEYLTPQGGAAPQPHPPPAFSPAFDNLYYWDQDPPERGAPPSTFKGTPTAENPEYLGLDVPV

[8] = target: Glycogen synthase kinase-3 alpha (Homo sapiens) (UniProt P49840); test: Inhibition of recombinant human GSK3alpha (2 to end residues) at 1 uM using YRRAAVPPSPSLSRHSSPHQS(p) EDEEE as substrate incubated for 40 mins in presence of [gamma-33P]-ATP by scintillation counting method relative to control; procedure, shortened: as §2
Chain of Glycogen synthase kinase-3 alpha (Homo sapiens) (P49840 2-483 limits assumed): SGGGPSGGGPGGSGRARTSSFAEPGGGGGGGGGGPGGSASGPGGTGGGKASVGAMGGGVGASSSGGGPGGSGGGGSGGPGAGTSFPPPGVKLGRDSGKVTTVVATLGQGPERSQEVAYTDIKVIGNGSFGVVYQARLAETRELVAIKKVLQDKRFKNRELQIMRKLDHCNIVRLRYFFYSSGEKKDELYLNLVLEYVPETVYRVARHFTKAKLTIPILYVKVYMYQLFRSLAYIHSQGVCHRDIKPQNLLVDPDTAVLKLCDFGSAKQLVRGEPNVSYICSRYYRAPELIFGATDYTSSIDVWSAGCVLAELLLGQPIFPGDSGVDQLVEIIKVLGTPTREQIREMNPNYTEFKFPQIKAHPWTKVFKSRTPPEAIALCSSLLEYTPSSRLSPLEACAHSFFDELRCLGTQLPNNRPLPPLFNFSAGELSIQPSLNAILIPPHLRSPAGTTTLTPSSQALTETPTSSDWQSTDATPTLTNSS

[9] = target: Tyrosine-protein kinase HCK (Homo sapiens) (UniProt P08631); test: Inhibition of recombinant activated human HCK (230 to 497 residues) at 1 uM using GGMEDIYFEFMGGKKK as substrate incubated for 40 mins in presence of [gamma-33P]-ATP by scintillation counting method relative to control; procedure, shortened: as §1
[10] = target: Dual specificity mitogen-activated protein kinase kinase 6 (Homo sapiens) (UniProt P52564); test: Inhibition of recombinant human MKK6 (4 to end residues) at 1 uM using unactive SAPK2a as substrate incubated for 40 mins in presence of [gamma-33P]-ATP by scintillation counting method relative to control
Chain of Dual specificity mitogen-activated protein kinase kinase 6 (Homo sapiens) (P52564 whole entry): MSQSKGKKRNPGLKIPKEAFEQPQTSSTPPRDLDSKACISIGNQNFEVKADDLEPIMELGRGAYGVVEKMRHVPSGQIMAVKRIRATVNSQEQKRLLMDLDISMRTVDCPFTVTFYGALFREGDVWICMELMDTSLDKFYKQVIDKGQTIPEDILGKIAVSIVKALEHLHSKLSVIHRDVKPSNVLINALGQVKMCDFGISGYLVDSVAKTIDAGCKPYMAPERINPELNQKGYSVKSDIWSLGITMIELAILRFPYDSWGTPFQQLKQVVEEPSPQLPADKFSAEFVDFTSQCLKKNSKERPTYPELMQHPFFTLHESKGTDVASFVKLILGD

[11] = target: Ribosomal protein S6 kinase alpha-5 (Homo sapiens) (UniProt O75582); test: Inhibition of recombinant human MSK1 (2 to end residues) at 1 uM using GRPRTSSFAEGKK as substrate incubated for 40 mins in presence of [gamma-33P]-ATP by scintillation counting method relative to control
[12] = target: Protein-tyrosine kinase 2-beta (Homo sapiens) (UniProt Q14289); test: Inhibition of recombinant human full length PYK2 at 1 uM using poly(Glu, Tyr) 4:1 as substrate incubated for 40 mins in presence of [gamma-33P]-ATP by scintillation counting method relative to control
[13] = target: Testis-specific serine/threonine-protein kinase 3 (Homo sapiens) (UniProt Q96PN8); test: Inhibition of recombinant human full length TSSK3 at 1 uM using AMARAASAAALARRR as substrate incubated for 40 mins in presence of [gamma-33P]-ATP by scintillation counting method relative to control
Procedure, shortened: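 Single-point inhibition at 1 uM measured in a commercial kinase profiling panel (KinaseProfiler); each value is the mean of two independent experiments.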

[14] = target: Serine/threonine-protein kinase TAO3 (Homo sapiens) (UniProt Q9H2K8); test: Inhibition of recombinant human TAO3 (1 to 411 residues) at 1 uM using myelin basic protein as substrate incubated for 40 mins in presence of [gamma-33P]-ATP by scintillation counting method relative to control
[15] = target: Angiopoietin-1 receptor (Homo sapiens) (UniProt Q02763); test: Inhibition of recombinant human TIE2 (771 to end residues) at 1 uM using EFPIYDFLPAKKK as substrate incubated for 40 mins in presence of [gamma-33P]-ATP by scintillation counting method relative to control
Chain of Angiopoietin-1 receptor (Homo sapiens) (Q02763 whole entry): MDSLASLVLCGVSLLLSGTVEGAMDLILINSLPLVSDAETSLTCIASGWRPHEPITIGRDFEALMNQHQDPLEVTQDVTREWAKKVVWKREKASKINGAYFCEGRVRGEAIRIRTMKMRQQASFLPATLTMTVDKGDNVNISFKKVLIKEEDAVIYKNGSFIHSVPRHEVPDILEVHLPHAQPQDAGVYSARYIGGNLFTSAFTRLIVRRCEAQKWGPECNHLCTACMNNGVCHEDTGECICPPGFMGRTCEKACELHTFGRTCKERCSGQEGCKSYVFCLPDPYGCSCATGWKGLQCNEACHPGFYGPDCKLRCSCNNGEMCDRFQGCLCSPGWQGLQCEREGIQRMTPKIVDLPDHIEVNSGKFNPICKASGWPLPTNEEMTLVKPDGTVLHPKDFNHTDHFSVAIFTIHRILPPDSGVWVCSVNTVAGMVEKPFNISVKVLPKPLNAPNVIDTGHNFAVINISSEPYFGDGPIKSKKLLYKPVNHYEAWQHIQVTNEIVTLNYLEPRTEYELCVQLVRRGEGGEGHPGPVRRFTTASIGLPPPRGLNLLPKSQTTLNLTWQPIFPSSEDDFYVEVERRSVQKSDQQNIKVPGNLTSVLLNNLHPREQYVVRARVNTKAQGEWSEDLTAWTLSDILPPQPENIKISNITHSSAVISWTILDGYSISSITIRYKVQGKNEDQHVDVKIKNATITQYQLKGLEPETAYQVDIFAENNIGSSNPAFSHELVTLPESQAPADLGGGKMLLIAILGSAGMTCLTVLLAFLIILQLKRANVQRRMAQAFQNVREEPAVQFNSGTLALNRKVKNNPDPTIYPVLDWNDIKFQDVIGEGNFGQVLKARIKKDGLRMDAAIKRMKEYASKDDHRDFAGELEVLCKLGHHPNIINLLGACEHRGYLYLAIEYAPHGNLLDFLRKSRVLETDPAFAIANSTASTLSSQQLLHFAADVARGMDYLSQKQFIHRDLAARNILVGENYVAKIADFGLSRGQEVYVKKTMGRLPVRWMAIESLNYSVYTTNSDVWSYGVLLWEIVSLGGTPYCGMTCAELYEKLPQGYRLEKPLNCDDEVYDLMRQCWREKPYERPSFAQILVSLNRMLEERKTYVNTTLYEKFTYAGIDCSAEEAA

[16] = tested on: Angiopoietin-1 receptor (Homo sapiens), Q02763 [R849W]; test: Inhibition of recombinant human TIE2 R849W mutant (771 to end residues) at 1 uM using EFPIYDFLPAKKK as substrate incubated for 40 mins in presence of [gamma-33P]-ATP by scintillation counting method relative to control
Chain of Angiopoietin-1 receptor (Homo sapiens), Q02763 [R849W] (Q02763 whole entry R849W, the tested form may be a part): as the sequence (Q02763 whole entry) above, with R849W counted along it

[17] = target: Serine/threonine-protein kinase ULK1 (Homo sapiens) (UniProt O75385); test: Inhibition of recombinant human ULK1 (1 to 314 residues) at 1 uM using casein as substrate incubated for 40 mins in presence of [gamma-33P]-ATP by scintillation counting method relative to control; procedure, shortened: as §2
Chain of Serine/threonine-protein kinase ULK1 (Homo sapiens) (O75385 whole entry, the tested form may be a part): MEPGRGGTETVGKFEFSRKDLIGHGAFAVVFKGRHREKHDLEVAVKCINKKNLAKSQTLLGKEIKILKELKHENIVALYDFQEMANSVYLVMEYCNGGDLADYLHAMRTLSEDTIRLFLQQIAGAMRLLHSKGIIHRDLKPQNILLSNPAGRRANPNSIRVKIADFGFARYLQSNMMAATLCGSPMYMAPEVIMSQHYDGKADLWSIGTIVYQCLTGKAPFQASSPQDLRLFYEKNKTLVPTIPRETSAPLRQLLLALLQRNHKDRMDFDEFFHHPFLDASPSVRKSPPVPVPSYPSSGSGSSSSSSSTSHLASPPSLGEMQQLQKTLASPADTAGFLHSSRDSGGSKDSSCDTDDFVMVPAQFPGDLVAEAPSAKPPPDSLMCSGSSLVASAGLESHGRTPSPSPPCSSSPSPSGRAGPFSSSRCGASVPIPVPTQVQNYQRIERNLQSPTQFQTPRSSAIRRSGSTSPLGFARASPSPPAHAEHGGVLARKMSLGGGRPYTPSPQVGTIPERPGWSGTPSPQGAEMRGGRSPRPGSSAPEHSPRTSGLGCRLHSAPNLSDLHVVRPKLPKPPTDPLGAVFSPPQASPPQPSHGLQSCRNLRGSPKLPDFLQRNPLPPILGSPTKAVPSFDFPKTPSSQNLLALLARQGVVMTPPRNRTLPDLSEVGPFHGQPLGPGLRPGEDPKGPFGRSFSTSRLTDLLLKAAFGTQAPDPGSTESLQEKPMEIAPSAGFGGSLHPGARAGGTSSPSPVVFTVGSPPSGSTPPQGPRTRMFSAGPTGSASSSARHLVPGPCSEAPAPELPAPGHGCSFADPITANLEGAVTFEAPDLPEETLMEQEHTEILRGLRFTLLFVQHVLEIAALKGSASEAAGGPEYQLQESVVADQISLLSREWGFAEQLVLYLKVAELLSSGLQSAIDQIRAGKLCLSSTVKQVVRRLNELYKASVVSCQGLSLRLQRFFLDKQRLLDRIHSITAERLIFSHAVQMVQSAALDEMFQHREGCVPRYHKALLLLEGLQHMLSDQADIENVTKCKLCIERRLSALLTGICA

[18] = target: Fibroblast growth factor receptor 3 (Homo sapiens) (UniProt P22607); test: Inhibition of recombinant human FGFR3 (447 to 761 residues) at 1 uM using poly(Glu, Tyr) 4:1 as substrate incubated for 40 mins in presence of [gamma-33P]-ATP by scintillation counting method relative to control; procedure, shortened: as §2
[19] = Toxicity in NOD/SCID BALB/c mouse xenografted with human SiHa cells assessed as effect on blood parameter by measuring RDW at 40 mg/kg, po administered once two days for 4 times by hematology analyzer; format: organism-based; conditions: in vivo

Cc1ccc(NC(=O)C2(C(=O)Nc3ccc(Nc4ncc(F)c(-c5cc(F)c6nc(C)n(C(C)C)c6c5)n4)cc3)CC2)cc1
inhibition (HeLa): Active | Activity (MDA-MB-231): Active | clearance [1]: 16.7 mL/min/kg | inhibition [2]: 69% | inhibition [3]: 79% | inhibition [4]: 89% | inhibition [5]: 76% | inhibition [6]: 45% | inhibition [7]: 3% | inhibition [8]: 0% | inhibition [9]: 33% | inhibition [10]: 16% | inhibition [11]: 62% | inhibition [12]: 73% | inhibition [13]: 0% | inhibition [14]: 2% | inhibition [15]: 23% | inhibition [16]: 57% | inhibition [17]: 0% | inhibition [18]: 0% | Activity [19]: Non-Toxic
